Laboratory results published in ChEMBL document CHEMBL1667802, “1H-imidazo[4,5-c]pyridine-4-carbonitrile as cathepsin S inhibitors: separation of desired cellular activity from undesired tissue accumulation through optimization of basic nitrogen pka” (Bioorg Med Chem Lett, 2011).

Legend:
[1] = target: T1, Cathepsin L2 (Homo sapiens, UniProt O60911); test: Inhibition of human cathepsin V
T1 sequence (O60911 whole entry): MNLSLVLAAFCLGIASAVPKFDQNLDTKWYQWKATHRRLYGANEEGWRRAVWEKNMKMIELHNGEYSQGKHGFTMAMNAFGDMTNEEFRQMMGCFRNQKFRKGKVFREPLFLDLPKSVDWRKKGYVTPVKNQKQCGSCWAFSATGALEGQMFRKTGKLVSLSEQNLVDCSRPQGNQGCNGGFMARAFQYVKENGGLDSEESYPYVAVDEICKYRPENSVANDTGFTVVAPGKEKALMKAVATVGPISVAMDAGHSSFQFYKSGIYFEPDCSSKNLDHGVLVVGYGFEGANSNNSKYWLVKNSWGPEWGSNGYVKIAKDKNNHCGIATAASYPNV

[2] = target: Cathepsin B (Homo sapiens, UniProt P07858); test: Inhibition of human cathepsin B
[3] = target: T2, Cathepsin S (Homo sapiens, UniProt P25774); test: Inhibition of human cathepsin S
[4] = target: T2, Cathepsin S; test: Inhibition of cathepsin S in human JY cells assessed as accumulation of lip10 by Western blot analysis; type: cell-based
[5] = target: Procathepsin L (Homo sapiens, UniProt P07711); test: Inhibition of human cathepsin L
[6] = target: T3, Cathepsin K (Homo sapiens, UniProt P43235); test: Inhibition of human cathepsin K
T3 sequence (P43235 whole entry): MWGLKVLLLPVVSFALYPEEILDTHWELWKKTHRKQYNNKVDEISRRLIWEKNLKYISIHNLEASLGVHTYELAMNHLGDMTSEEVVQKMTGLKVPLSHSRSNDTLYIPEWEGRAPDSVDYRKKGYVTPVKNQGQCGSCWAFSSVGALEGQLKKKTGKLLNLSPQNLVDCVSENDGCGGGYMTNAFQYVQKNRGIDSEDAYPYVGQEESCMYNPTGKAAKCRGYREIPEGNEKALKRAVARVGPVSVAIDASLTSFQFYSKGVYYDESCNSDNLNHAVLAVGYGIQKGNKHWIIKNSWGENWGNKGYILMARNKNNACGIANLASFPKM

[7] = system: Spleen; test: Drug level in C57BI/6 mouse spleen at 30 mg/kg, po; type: ADME, organism-based; set-up: dose 30 mg/kg, route oral; settings: in vivo, read-out: Drug uptake
[8] = system: Plasma; test: Drug level in C57BI/6 mouse plasma at 30 mg/kg, po; type: ADME, organism-based; set-up: dose 30 mg/kg, route oral; settings: in vivo
[9] = Ratio of drug level in spleen to plasma in C57BI/6 mouse at 30 mg/kg, po; type: ADME, organism-based; set-up: dose 30 mg/kg, route oral
In short: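 HCl salt given by oral gavage at 30 mg/kg in 0.5% gelatin, 5% mannitol in water to C57Bl/6 mice of 18–25 g. Blood and spleen collected 2 h after dosing and total compound level measured in each. Ratio taken as total spleen over total plasma concentration.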

[10] = Dissociation constant, pKa of the compound; type: physicochemical
[11] = Drug level in C57BI/6 mouse spleen at 30 mg/kg, po after 4 hrs; type: ADME, organism-based; set-up: dose 30 mg/kg, route oral; settings: read-out: Drug uptake
[12] = Drug level in C57BI/6 mouse plasma at 30 mg/kg, po after 4 hrs; type: ADME, organism-based; set-up: dose 30 mg/kg, route oral
[13] = Ratio of drug level in spleen to plasma in C57BI/6 mouse at 30 mg/kg, po after 4 hrs; type: ADME, organism-based; set-up: dose 30 mg/kg, route oral
In short: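 Male or female unspecified 18–25 g C57Bl/6 mice received the HCl salt at 30 mg/kg by oral gavage in 0.5% gelatin, 5% mannitol in water. Blood and spleen were collected after dosing and total compound levels measured. The spleen/plasma ratio was taken from total spleen and total plasma concentrations (nM).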

[14] = Oral bioavailability in C57 mouse at 2 mg/kg, iv or 10 mg/kg, po; type: ADME, organism-based; settings: in vivo
In short: (§1)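 Pharmacokinetics in male C57 mice, Sprague Dawley rats and Cynomolgus monkeys. Dosing was 2 mg/kg iv and 10 mg/kg po, with oral vehicle gelatin/mannitol. Parameters reported are clearance, Vss, Cmax and oral bioavailability (F %).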

[15] = Clearance in C57 mouse at 2 mg/kg, iv or 10 mg/kg, po; type: ADME, organism-based; settings: in vivo; in short: as §1
[16] = Volume of distribution at steady state in C57 mouse at 2 mg/kg, iv or 10 mg/kg, po; type: ADME, organism-based; settings: in vivo, read-out: Vdss; in short: as §1
[17] = Cmax in C57 mouse at 2 mg/kg, iv or 10 mg/kg, po; type: ADME, organism-based; settings: in vivo; in short: as §1
[18] = Clearance in Sprague-Dawley rat at 2 mg/kg, iv or 10 mg/kg, po; type: ADME, organism-based; settings: in vivo; in short: as §1
[19] = Oral bioavailability in Sprague-Dawley rat at 2 mg/kg, iv or 10 mg/kg, po; type: ADME, organism-based; settings: in vivo; in short: as §1
[20] = Cmax in Sprague-Dawley rat at 2 mg/kg, iv or 10 mg/kg, po; type: ADME, organism-based; settings: in vivo; in short: as §1
[21] = Volume of distribution at steady state in Sprague-Dawley rat at 2 mg/kg, iv or 10 mg/kg, po; type: ADME, organism-based; settings: in vivo, read-out: Vdss; in short: as §1
[22] = Oral bioavailability in cynomolgus monkey at 2 mg/kg, iv or 10 mg/kg, po; type: ADME, organism-based, Macaca fascicularis; settings: in vivo; in short: as §1
[23] = Clearance in cynomolgus monkey at 2 mg/kg, iv or 10 mg/kg, po; type: ADME, organism-based, Macaca fascicularis; settings: in vivo; in short: as §1
[24] = Cmax in cynomolgus monkey at 2 mg/kg, iv or 10 mg/kg, po; type: ADME, organism-based, Macaca fascicularis; settings: in vivo; in short: as §1
[25] = target: Cathepsin S (Mus musculus, UniProt O70370); test: Inhibition of mouse cathepsin S
[26] = Volume of distribution at steady state in cynomolgus monkey at 2 mg/kg, iv or 10 mg/kg, po; type: ADME, organism-based, Macaca fascicularis; settings: in vivo, read-out: Vdss; in short: as §1
[27] = system: Liver microsomes; test: Stability in human liver microsome; type: ADME
[28] = Stability in C57 mouse liver microsome; type: ADME; settings: microsomes
[29] = system: Liver microsomes; test: Stability in Sprague-Dawley rat liver microsome; type: ADME

T2 sequence (P25774 whole entry): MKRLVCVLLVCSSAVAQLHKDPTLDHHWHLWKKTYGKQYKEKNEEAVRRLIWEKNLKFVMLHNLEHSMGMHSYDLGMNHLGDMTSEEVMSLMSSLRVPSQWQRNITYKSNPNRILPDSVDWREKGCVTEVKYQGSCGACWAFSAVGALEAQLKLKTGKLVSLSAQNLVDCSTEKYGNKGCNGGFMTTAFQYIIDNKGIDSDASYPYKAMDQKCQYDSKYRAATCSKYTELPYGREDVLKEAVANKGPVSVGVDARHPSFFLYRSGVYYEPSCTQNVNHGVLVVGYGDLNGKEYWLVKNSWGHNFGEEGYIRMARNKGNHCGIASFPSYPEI
Procathepsin L, sequence (P07711 whole entry): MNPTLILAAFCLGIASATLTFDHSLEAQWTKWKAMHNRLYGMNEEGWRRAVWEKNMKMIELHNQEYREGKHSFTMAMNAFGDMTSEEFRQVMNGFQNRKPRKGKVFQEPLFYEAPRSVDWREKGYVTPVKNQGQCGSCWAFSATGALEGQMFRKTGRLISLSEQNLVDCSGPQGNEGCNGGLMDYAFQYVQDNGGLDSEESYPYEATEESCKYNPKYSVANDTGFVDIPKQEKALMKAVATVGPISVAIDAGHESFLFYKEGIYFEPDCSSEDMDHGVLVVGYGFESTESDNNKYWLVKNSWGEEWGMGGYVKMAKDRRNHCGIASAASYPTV
Cathepsin S (Mus musculus, UniProt O70370), sequence (O70370 whole entry): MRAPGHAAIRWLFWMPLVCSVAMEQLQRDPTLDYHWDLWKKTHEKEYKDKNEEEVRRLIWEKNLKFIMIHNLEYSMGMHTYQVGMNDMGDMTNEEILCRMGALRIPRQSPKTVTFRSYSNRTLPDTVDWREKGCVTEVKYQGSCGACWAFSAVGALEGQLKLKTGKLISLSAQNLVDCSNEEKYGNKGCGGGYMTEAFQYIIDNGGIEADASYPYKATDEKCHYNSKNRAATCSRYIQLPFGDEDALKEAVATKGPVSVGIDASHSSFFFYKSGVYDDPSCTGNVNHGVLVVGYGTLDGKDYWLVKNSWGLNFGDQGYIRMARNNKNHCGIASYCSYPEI

SMILES	IC50 [1] [nM]	IC50 [2] [nM]	IC50 [3] [nM]	IC50 [4] [nM]	IC50 [5] [nM]	IC50 [6] [nM]	concentration [7] [µM]	concentration [8] [µM]	Kp [9]	pKa [10]	other results
CN1CCC(CCOc2ccc(-c3cc4c(ncn4C)c(C#N)n3)cc2C(F)(F)F)CC1	> 10000	> 10000	7.9	10	> 10000	–	–	–	–	–	–
Cc1noc(C)c1CN1CCC(CCOc2ccc(-c3cc4c(ncn4C)c(C#N)n3)cc2C(F)(F)F)CC1	> 10000	> 10000	3.3	12	> 10000	288	19.6	3.4	5.8	7.9	–
Cc1noc(CN2CCC(CCOc3ccc(-c4cc5c(ncn5C)c(C#N)n4)cc3C(F)(F)F)CC2)n1	> 10000	> 10000	18.6	294	> 10000	1150	4.09	5.66	0.7	5.3	–
CN(C)CCCOc1ccc(-c2cc3c(ncn3C)c(C#N)n2)cc1C(F)(F)F	> 10000	> 10000	–	–	> 10000	–	–	–	–	–	concentration at 4 h [11]: 2.43 µM; concentration at 4 h [12]: 0.094 µM; Kp at 4 h [13]: 26
CC(=O)N1CCC(CCOc2ccc(-c3cc4c(ncn4C)c(C#N)n3)cc2C(F)(F)F)CC1	> 10000	> 10000	13	235	> 10000	1910	–	–	–	–	–
CN(C)C(=O)CN1CCC(CCOc2ccc(-c3cc4c(ncn4C)c(C#N)n3)cc2C(F)(F)F)CC1	> 10000	> 10000	–	22	> 10000	407	11.7	1.03	11.4	7.5	bioavailability [14]: 62%; clearance [15]: 79.4 mL/min/kg; Vd [16]: 6.17 L/kg; Cmax [17]: 296 ng/mL; clearance [18]: 93.5 mL/min/kg; bioavailability [19]: 8.93%; Cmax [20]: 13.4 ng/mL; Vd [21]: 9.8 L/kg
Cn1cnc2c(C#N)nc(-c3ccc(OCCC4CCN(S(C)(=O)=O)CC4)c(C(F)(F)F)c3)cc21	> 10000	> 10000	27	353	> 10000	2340	–	–	–	–	–
Cn1cnc2c(C#N)nc(-c3ccc(OCCC4CCN(Cc5ncco5)CC4)c(C(F)(F)F)c3)cc21	> 10000	> 10000	7.9	39	> 10000	708	12.5	6.61	1.9	6.3	bioavailability [14]: 112%; bioavailability [22]: 9%; clearance [15]: 13.9 mL/min/kg; clearance [23]: 10 mL/min/kg; Vd [16]: 1.48 L/kg; Cmax [17]: 3160 ng/mL; Cmax [24]: 234 ng/mL; IC50 [25]: 1.6 nM; clearance [18]: 73.8 mL/min/kg; bioavailability [19]: 3.6%; Cmax [20]: 9.64 ng/mL; Vd [21]: 2.43 L/kg; Vd [26]: 0.6 L/kg
Cc1nnc(CN2CCC(CCOc3ccc(-c4cc5c(ncn5C)c(C#N)n4)cc3C(F)(F)F)CC2)o1	> 10000	> 10000	14.1	123	> 10000	813	18.2	6.37	2.9	5.6	–
Cn1cnc2c(C#N)nc(-c3ccc(OCCC4CCNCC4)c(C(F)(F)F)c3)cc21	> 10000	> 10000	–	–	> 10000	–	–	–	–	–	Stability [27]: Stable; Stability [28]: Stable; Stability [29]: Stable
CCN1CCN(CCCOc2ccc(-c3cc4c(ncn4C)c(C#N)n3)cc2C(F)(F)F)CC1	> 10000	> 10000	–	–	> 10000	–	4.57	0.09	51	–	–
